Series [1] deals with liver. The conditions noted are these: subchronic studies; ref Hassoun et al. 2010a; cited from earlier work.
The subject of series [2] is DNA single strand breaks in the livers of mice. The series is described as follows: DNA single strand breaks. The format is in vivo, B6C3F1 male mice. Conditions: for intercept of regression DNA-SSBs vs Dose / slope of regression DNA-SSBs vs Dose: DNA-SSBs as elution rate constant k; for slope of regression DNA-SSBs vs Dose: dose mg/kg/day; for effect on DNA SSB in livers: gavage daily for 13 weeks. Put shortly: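 Male B6C3F1 mice (6/group) were gavaged daily for 13 weeks with test compound in distilled water (pH 7) and killed 24 hr after the last dose. Liver was homogenised 25% w/v in KCl/NaCl/spermine/spermidine/sucrose/EDTA/EGTA/Tris/PMSF/2-mercaptoethanol buffer and spun at 3000 g to get nuclei. These were lysed on 5 µm filters (2% SDS, 25 mM EDTA, pH 10.3, 20 min), then eluted at pH 12.3 into seven 3 ml fractions. DNA was read by diaminobenzoic acid fluorescence (436/521 nm). k = −2.3 × slope of log10 %DNA retained vs eluate volume.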

The conditions of series [3]: 410 mg DCA/kg/day, subchronic studies; ref Hassoun et al, 2010a; cited from earlier work.
Series [4] has as its system lipid peroxidation (LP) in the livers of mice. The series is described as follows: lipid peroxidation. The format is in vivo, B6C3F1 male mice. The conditions noted are these: for slope of regression LP vs Dose: LP as nmoles TBARS/mg protein, dose mg/kg/day; for effect on LP in livers: gavage daily for 13 weeks; for intercept of regression LP vs Dose: regression analysis. In short, it runs like this:
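Mice (6/group) received daily gavage of test compound (pH 7 aqueous) for 13 weeks and were killed 24 hr post-dose. A 10% w/v liver homogenate in Tris-KCl (pH 7.4) was mixed with 1% phosphoric acid, 0.6% thiobarbituric acid and butylated hydroxyanisole, then heated at 100°C for 45 min. TBARS were extracted into n-butanol and read at 535 nm (ε 1.556 × 10^5 M−1 cm−1), normalised to Lowry protein. Means ± S.D. are reported; regression was against dose.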

For series [5], the system named is superoxide anion (SA) production in the livers of mice. The series is described as follows: superoxide anion. The format is in vivo, B6C3F1 male mice. Conditions: for slope of regression SA vs Dose: SA as nmoles cytochrome c reduced/ min/ mg protein, dose mg/kg/day; for effect on SA production in livers: gavage daily for 13 weeks. In short, it runs like this: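 After 13 weeks of daily gavage (test compound, aqueous pH 7; 6 mice/group), liver was homogenised 10% w/v in Tris-KCl, pH 7.4. Homogenate was incubated with 45 nmol cytochrome c in PBS, pH 7.2, for 15 min at 37°C. The reaction was stopped on ice and centrifuged, and the supernatant was read at 550 nm. Values were converted with ε 2.1 × 10^4 M−1 cm−1 to nmol reduced/min/mg Lowry protein; regression was against dose.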

The nature of series [6]: liver/body weight ratio after subchronic gavage exposure. The format is in vivo, B6C3F1 male mice. Conditions: mean ± SD. Put shortly: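 Male B6C3F1 mice arrived at 6 weeks (~20 g) and were given test compound or water vehicle (pH 7) by daily gavage for 13 weeks, 6/group. Body weights were taken weekly. Animals were killed 24 hr after the last dose (CO2, cervical dislocation) and livers were weighed. Data are means ± S.D.; one-way ANOVA with Tukey post-hoc test.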

Series [7] deals with cytochrome c reduction in liver homogenates. The conditions noted are these: SOD added to assay mixture of liver homogenate; ref Hassoun and Dey, 2008; cited from earlier work.

In the case of `O=C(O)C(Cl)Cl` [DCA, sodium dichloroacetate], the “threshold dose for hepatotoxicity” value in series [1] is recorded as 154 mg/kg/day. Further, in series [2], the “intercept of regression DNA-SSBs vs Dose” value is on record as 0.00215, the “slope of regression DNA-SSBs vs Dose” value is recorded as 0.000201 and the “effect on DNA SSB in livers” value was “dose-dependent increases”. In addition, in series [3], the “increase in liver/body weight ratio associated with hepatomegaly” value is 1.3 fold. For the same molecule, in series [4], the “slope of regression LP vs Dose” value is reported as 0.2041, the “effect on LP in livers” value is “dose-dependent increases” and the “intercept of regression LP vs Dose” value is 1.185 nmoles TBARS/mg protein. In addition, in series [5], the “slope of regression SA vs Dose” value is listed as 0.1036 and the “effect on SA production in livers” value was “dose-dependent increases”. In series [6] (DCA 7.5 mg/kg/day by gavage for 13 weeks), the Liver/body weight ratio is given as 0.054 ± 0.009. For the same molecule, the Liver/body weight ratio in series [6] (DCA 15 mg/kg/day by gavage for 13 weeks) worked out at 0.051 ± 0.002. Also, in series [6] (DCA 30 mg/kg/day by gavage for 13 weeks), the Liver/body weight ratio was 0.053 ± 0.007.
With `O=C(O)C(Cl)(Cl)Cl` [TCA, sodium trichloroacetate], in series [1], the “threshold dose for hepatotoxicity” value is given as 410 mg/kg/day. Besides, in series [2], the “intercept of regression DNA-SSBs vs Dose” value is recorded as 0.00152, the “slope of regression DNA-SSBs vs Dose” value was found to be 0.000052 and the “effect on DNA SSB in livers” value is “dose-dependent increases”. For the same molecule, in series [4], the “slope of regression LP vs Dose” value stood at 0.0631, the “effect on LP in livers” value is “dose-dependent increases” and the “intercept of regression LP vs Dose” value is given as 0.870 nmoles TBARS/mg protein. For the same molecule, in series [5], the “slope of regression SA vs Dose” value was 0.0237 and the “effect on SA production in livers” value was “dose-dependent increases”. The Liver/body weight ratio in series [6] (TCA 12.5 mg/kg/day by gavage for 13 weeks) was determined as 0.057 ± 0.003. Further, in series [6] (TCA 25 mg/kg/day by gavage for 13 weeks), the Liver/body weight ratio was found to be 0.055 ± 0.005. In addition, the Liver/body weight ratio in series [6] (TCA 50 mg/kg/day by gavage for 13 weeks) is 0.049 ± 0.005.
As for superoxide dismutase [SOD], the “inhibition of cytochrome c reduction” value in series [7] is recorded as 91.1%.
